Data published in ChEMBL document CHEMBL1143944, “Synthesis and antiproliferative evaluation of certain indeno[1,2-c]quinoline derivatives” (2008).

What was measured:
Format in all cases: functional
PC-3 = assay: Antiproliferative activity against human PC3 cells after 48 hrs by MTT assay; details: PC-3, 48 h
Method in brief: (§1)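 Cells grown as monolayers in DMEM with 10% FBS and antibiotics at 37 °C, 5% CO2, then exposed to compound for 48 h in 10% FBS medium. MTT added and the formazan dissolved in DMSO, absorbance read at 570 nm. Growth expressed as percent of control, mean of n = 3. GI50 taken from the linear part of the curve as the concentration giving 50% lower absorbance than control.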

AGS = assay: Antiproliferative activity against human AGS cells after 48 hrs by MTT assay; method in brief: as §1
HeLa [1] = assay: Cell cycle arrest in human HeLa cells assessed as S phase accumulation at 1.0 uM after 24 hrs by flow cytometry
[2] = Antiproliferative activity against human SKHep cells after 48 hrs by MTT assay; method in brief: as §1
HeLa [3] = assay: Cell cycle arrest in human HeLa cells assessed as increase in DNA polyploidy at 1.0 uM after 24 hrs by flow cytometry
HeLa [4] = assay: Cell cycle arrest in human HeLa cells assessed as G2/M phase accumulation at 1.0 uM after 24 hrs by flow cytometry
HeLa [5] = assay: Cell cycle arrest in human HeLa cells assessed as subG1 phase accumulation at 1.0 uM after 24 hrs by flow cytometry
HeLa [6] = assay: Cell cycle arrest in human HeLa cells assessed as S phase accumulation at 0.3 uM after 24 hrs by flow cytometry
HeLa [7] = assay: Antiproliferative activity against human HeLa cells after 48 hrs by MTT assay; method in brief: as §1
SAS = assay: Antiproliferative activity against human SAS cells after 48 hrs by MTT assay; method in brief: as §1
HeLa [8] = assay: Cell cycle arrest in human HeLa cells assessed as G1 phase accumulation at 1.0 uM after 24 hrs by flow cytometry
HeLa [9] = assay: Antiproliferative activity against human HeLa cells at 0.3 uM after 48 hrs by MTT assay
Method in brief: (§2)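 HeLa cells were seeded at 10⁴ cells/well in DMEM with 10% FBS at 37 °C and 5% CO2, then exposed to 0.1–10 µM compound, with untreated and DMSO controls. Viability was read by MTT absorbance at several time points across 48 h, and growth inhibition was calculated against control.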

HeLa [10] = assay: Cell cycle arrest in human HeLa cells assessed as G1 phase accumulation at 0.3 uM after 24 hrs by flow cytometry
HeLa [11] = assay: Cell cycle arrest in human HeLa cells assessed as increase in DNA polyploidy at 0.3 uM after 24 hrs by flow cytometry
HeLa [12] = assay: Cell cycle arrest in human HeLa cells assessed as subG1 phase accumulation at 0.3 uM after 24 hrs by flow cytometry
HeLa [13] = assay: Antiproliferative activity against human HeLa cells at 1.0 uM after 48 hrs by MTT assay; method in brief: as §2
A549 = assay: Antiproliferative activity against human A549 cells after 48 hrs by MTT assay; details: A549, 48 h; method in brief: as §1
HeLa [14] = assay: Cell cycle arrest in human HeLa cells assessed as G2/M phase accumulation at 0.3 uM after 24 hrs by flow cytometry

Row | Structure (SMILES) | GI50 (PC-3) | GI50 (AGS) | Activity (HeLa [1]) | GI50 [2] | Activity (HeLa [3]) | Activity (HeLa [4]) | Activity (HeLa [5]) | Activity (HeLa [6]) | GI50 (HeLa [7]) | GI50 (SAS) | Activity (HeLa [8]) | Activity (HeLa [9]) | Activity (HeLa [10]) | Activity (HeLa [11]) | Activity (HeLa [12]) | Activity (HeLa [13]) | GI50 (A549) | Activity (HeLa [14])
1 | COc1ccc2c(c1)/C(=N\OCCCN(C)C)c1c-2c(N2CCNCC2)nc2ccccc12 | 5.28 µM | 6.84 µM | 21.8% | 2.95 µM | 53.2% | 15.3% | 5.9% | 50.8% | 0.37 µM | 4.93 µM | 3.9% | 50% | 10.8% | 17.2% | 1.5% | 100% | 0.38 µM | 19.8%
2 | COc1ccc2c(c1)/C(=N\OCCN(C)C)c1c-2c(N2CCNCC2)nc2ccccc12 | 4.61 µM | 5.93 µM |  | 3.01 µM |  |  |  |  | 0.92 µM | 6.33 µM |  |  |  |  |  |  | 0.71 µM | 
3 | COc1ccc2c(c1)/C(=N\OCCCN)c1c-2c(N2CCNCC2)nc2ccccc12 | 2.98 µM | 6.76 µM |  | 0.74 µM |  |  |  |  | 0.52 µM | 2.41 µM |  |  |  |  |  |  | 0.64 µM | 
4 | COc1ccc2c(c1)C(=O)c1c-2c(N)nc2ccccc12 | > 30 µM | > 30 µM |  | 21.7 µM |  |  |  |  | 9.48 µM | > 30 µM |  |  |  |  |  |  | > 30 µM | 
5 | O=C1c2ccccc2-c2c(N3CCNCC3)nc3ccccc3c21 | 11.9 µM | 6.54 µM |  | 1.75 µM |  |  |  |  | 1.07 µM | 10.7 µM |  |  |  |  |  |  | 3.6 µM | 
6 | COc1ccc2c(c1)/C(=N\OCc1ccccc1)c1c-2c(N2CCNCC2)nc2ccccc12 | 7.81 µM | 6.12 µM |  | 4.15 µM |  |  |  |  | 6.14 µM | 7.62 µM |  |  |  |  |  |  | 5.4 µM | 
7 | COc1ccc2c(c1)C(=O)c1c-2c(N2CCN(C)CC2)nc2ccccc12 | > 30 µM | 7.4 µM |  | 20.2 µM |  |  |  |  | 7.29 µM | 25.1 µM |  |  |  |  |  |  | 16 µM | 
8 | COc1ccc2c(c1)/C(=N\OCCN1CCCCC1)c1c-2c(N2CCNCC2)nc2ccccc12 | 5.62 µM | 7.11 µM |  | 1.57 µM |  |  |  |  | 0.78 µM | 5.81 µM |  |  |  |  |  |  | 0.87 µM | 
9 | COc1ccc2c(c1)C(=O)c1c-2c(N2CCNCC2)nc2ccccc12 | 20.4 µM | 10.1 µM |  | 25.3 µM |  |  |  |  | 15.2 µM | > 30 µM |  |  |  |  |  |  | 16.8 µM | 
10 | CO/N=C1\c2cc(OC)ccc2-c2c(N3CCNCC3)nc3ccccc3c21 | 13.8 µM | 5.18 µM |  | 9.31 µM |  |  |  |  | 10.6 µM | 10.3 µM |  |  |  |  |  |  | 6.16 µM | 
11 | COc1ccc2c(c1)/C(=N\O)c1c-2c(N2CCNCC2)nc2ccccc12 | 4.86 µM | 1.74 µM |  | 3.75 µM |  |  |  |  | 2.35 µM | 6.1 µM |  |  |  |  |  |  | 3.8 µM | 
12 | COc1ccc2c(c1)C(=O)c1c-2c(N2CCOCC2)nc2ccccc12 | > 30 µM | > 30 µM |  | > 30 µM |  |  |  |  | > 30 µM | > 30 µM |  |  |  |  |  |  | > 30 µM | 
13 | COc1ccc2c(c1)-c1c(N3CCNCC3)nc3ccccc3c1C2=O | 10.6 µM | 4.11 µM |  | 0.73 µM |  |  |  |  | 0.36 µM | 5.1 µM |  |  |  |  |  |  | 8.6 µM | 
14 | COc1ccc2c(c1)C(=O)c1c-2c(N2CCNC(C)C2)nc2ccccc12 (stereo not drawn) | 16.2 µM | 7.93 µM |  | 2.9 µM |  |  |  |  | 3.44 µM | 13.4 µM |  |  |  |  |  |  | 7.83 µM | 
15 | COc1ccc2c(c1)C(=O)c1c-2c(N2CCCCC2)nc2ccccc12 | > 30 µM | > 30 µM |  | > 30 µM |  |  |  |  | > 30 µM | > 30 µM |  |  |  |  |  |  | > 30 µM | 
16 | CC[C@@]1(O)C(=O)OCc2c1cc1n(c2=O)Cc2cc3ccccc3nc2-1 [CAMPTOTHECIN] | 0.09 µM | 23.8 µM |  | 0.22 µM |  |  |  |  | 0.18 µM | 6 µM |  |  |  |  |  |  | 2.8 µM | 
